For data set [1], the target named is T1, Nitric oxide synthase, inducible (Homo sapiens, UniProt P35228). Put plainly: Inhibition of N-terminal His-tagged human recombinant iNOS expressed in Escherichia coli assessed as reduction in L-[3H]-citrulline level using L-[3H]-arginine as substrate at 1 mM incubated for 30 mins by liquid scintillation method relative to control.
Data set [2] deals with T2, Nitric oxide synthase 1 (Homo sapiens, UniProt P29475). The data set is described as follows: Inhibition of human recombinant nNOS expressed in Escherichia coli assessed as reduction in L-[3H]-citrulline level using L-[3H]-arginine as substrate at 1 mM incubated for 30 mins by liquid scintillation method relative to control.
Data set [3] concerns the target T1, Nitric oxide synthase, inducible. Put plainly: Inhibition of N-terminal His-tagged human recombinant iNOS expressed in Escherichia coli assessed as reduction in L-[3H]-citrulline level using L-[3H]-arginine as substrate incubated for 30 min by scintillation counting.
Data set [4] deals with HUVEC. The data set is described as follows: Cytotoxicity against HUVEC assessed as reduction in cell viability at 10 to 100 uM measured after 30 mins by MTT assay. In kind it is cell-based. The conditions noted are these: human, 0.5 h, 500 µM, in the assay text read “10 to 500 uM” for “10 to 100 uM”. The method, boiled down: (§1)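 HUVECs seeded at 1x10⁴ cells/well, grown 24 h at 37 °C, switched to serum-free medium for at least 2 h, then exposed to serial dilutions (10 - 500 µM) for 30 min. MTT added for 3 h at 37 °C, formazan dissolved in DMSO, absorbance read at 570 nm minus 630 nm background. Viability given as % of untreated cells. At least three independent runs in triplicate.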
On the technique in general: Tetrazolium assays rely on reduction of a dye to a coloured formazan, in cell work by metabolically active cells.

The target in data set [5] is T2, Nitric oxide synthase 1. The data set is described as follows: Inhibition of human recombinant nNOS expressed in Escherichia coli assessed as reduction in L-[3H]-citrulline level using L-[3H]-arginine as substrate incubated for 30 min by scintillation counting.
A short description of data set [6]: Cytotoxicity against HUVEC assessed as reduction in cell viability at 500 uM measured after 30 mins by MTT assay relative to control. In kind it is cell-based. The following applies: human, HUVEC cells, read-out: INH. Summed up: as §1
Data set [7] addresses T3, Nitric oxide synthase 3 (Rattus norvegicus, UniProt Q62600).
T3 sequence (Q62600 whole entry): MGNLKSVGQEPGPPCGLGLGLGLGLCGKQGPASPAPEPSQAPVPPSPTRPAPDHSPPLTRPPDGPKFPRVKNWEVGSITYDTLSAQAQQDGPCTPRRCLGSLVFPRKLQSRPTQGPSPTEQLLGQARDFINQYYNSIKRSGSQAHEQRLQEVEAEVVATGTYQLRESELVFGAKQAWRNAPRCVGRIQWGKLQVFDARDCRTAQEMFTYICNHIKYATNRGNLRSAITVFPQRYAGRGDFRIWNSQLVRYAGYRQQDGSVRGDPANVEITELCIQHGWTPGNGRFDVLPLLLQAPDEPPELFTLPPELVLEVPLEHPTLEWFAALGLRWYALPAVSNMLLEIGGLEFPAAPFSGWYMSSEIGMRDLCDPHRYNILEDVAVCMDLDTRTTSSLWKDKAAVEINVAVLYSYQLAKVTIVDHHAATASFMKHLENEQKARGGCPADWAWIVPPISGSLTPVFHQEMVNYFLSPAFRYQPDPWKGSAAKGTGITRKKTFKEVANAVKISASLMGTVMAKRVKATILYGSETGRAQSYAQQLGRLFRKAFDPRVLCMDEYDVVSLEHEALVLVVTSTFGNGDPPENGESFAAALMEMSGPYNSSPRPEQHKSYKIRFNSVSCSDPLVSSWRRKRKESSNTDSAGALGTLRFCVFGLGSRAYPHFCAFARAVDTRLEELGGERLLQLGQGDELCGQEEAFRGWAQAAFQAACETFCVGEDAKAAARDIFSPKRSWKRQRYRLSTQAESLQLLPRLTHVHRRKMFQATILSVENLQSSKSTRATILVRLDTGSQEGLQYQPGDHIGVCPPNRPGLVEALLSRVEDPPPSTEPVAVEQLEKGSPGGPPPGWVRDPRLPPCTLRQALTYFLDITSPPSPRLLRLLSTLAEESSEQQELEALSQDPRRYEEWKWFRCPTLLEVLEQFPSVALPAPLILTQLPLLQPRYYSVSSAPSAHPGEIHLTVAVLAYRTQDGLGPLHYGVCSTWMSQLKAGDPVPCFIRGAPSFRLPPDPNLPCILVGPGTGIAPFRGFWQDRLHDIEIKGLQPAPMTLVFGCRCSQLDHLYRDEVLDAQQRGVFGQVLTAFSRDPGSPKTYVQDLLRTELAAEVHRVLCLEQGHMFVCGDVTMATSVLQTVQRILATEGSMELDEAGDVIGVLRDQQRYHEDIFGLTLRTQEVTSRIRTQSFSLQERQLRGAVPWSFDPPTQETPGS
Put plainly: Inhibition of eNOS in Wistar rat endothelium-intact thoracic aortic rings assessed as inhibition of acetylcholine-evoked relaxation at 20 uM pretreated with compound for 30 mins followed by norepinephrine addition and later incubated with acetylcholine. In kind it is tissue-based, Thoracic aorta. The following applies: 0.5 h. The method, boiled down: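 Rat descending thoracic aortic rings with endothelium, in Krebs at 37 °C gassed with 95% O₂/5% CO₂, 2 g resting tension, isometric recording. Incubated 30 min with compound (20 µM), L-NAME (100 µM) or DMSO vehicle (1/10⁶), contracted with 1 µM norepinephrine, then cumulative acetylcholine. Relaxation given as % of norepinephrine contraction. Two-way ANOVA with Dunnett's test.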

The target in data set [8] is T3, Nitric oxide synthase 3. The data set is described as follows: Inhibition of eNOS in Wistar rat endothelium-intact thoracic aortic rings assessed as inhibition of acetylcholine-evoked relaxation at 100 uM pretreated with compound for 30 mins followed by norepinephrine addition and later incubated with acetylcholine. The format is tissue-based, Thoracic aorta. The following applies: 0.5 h. Summed up: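 Descending thoracic aortic rings with endothelium were held in Krebs solution at 37 °C, gassed with 95% O2/5% CO2, at 2 g resting tension, with isometric force recorded. Rings were incubated 30 min with test agent or DMSO vehicle (1/10⁶), then contracted with 1 µM norepinephrine. At plateau, acetylcholine was added cumulatively. Relaxation is given as % of norepinephrine contraction; n = rings from different rats; two-way ANOVA with Dunnett.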

The record followed here is ChEMBL document CHEMBL4808198, “Synthesis, bioevaluation and docking studies of new imidamide derivatives as nitric oxide synthase inhibitors” (Bioorg Med Chem, 2021).

T1 sequence (P35228 whole entry): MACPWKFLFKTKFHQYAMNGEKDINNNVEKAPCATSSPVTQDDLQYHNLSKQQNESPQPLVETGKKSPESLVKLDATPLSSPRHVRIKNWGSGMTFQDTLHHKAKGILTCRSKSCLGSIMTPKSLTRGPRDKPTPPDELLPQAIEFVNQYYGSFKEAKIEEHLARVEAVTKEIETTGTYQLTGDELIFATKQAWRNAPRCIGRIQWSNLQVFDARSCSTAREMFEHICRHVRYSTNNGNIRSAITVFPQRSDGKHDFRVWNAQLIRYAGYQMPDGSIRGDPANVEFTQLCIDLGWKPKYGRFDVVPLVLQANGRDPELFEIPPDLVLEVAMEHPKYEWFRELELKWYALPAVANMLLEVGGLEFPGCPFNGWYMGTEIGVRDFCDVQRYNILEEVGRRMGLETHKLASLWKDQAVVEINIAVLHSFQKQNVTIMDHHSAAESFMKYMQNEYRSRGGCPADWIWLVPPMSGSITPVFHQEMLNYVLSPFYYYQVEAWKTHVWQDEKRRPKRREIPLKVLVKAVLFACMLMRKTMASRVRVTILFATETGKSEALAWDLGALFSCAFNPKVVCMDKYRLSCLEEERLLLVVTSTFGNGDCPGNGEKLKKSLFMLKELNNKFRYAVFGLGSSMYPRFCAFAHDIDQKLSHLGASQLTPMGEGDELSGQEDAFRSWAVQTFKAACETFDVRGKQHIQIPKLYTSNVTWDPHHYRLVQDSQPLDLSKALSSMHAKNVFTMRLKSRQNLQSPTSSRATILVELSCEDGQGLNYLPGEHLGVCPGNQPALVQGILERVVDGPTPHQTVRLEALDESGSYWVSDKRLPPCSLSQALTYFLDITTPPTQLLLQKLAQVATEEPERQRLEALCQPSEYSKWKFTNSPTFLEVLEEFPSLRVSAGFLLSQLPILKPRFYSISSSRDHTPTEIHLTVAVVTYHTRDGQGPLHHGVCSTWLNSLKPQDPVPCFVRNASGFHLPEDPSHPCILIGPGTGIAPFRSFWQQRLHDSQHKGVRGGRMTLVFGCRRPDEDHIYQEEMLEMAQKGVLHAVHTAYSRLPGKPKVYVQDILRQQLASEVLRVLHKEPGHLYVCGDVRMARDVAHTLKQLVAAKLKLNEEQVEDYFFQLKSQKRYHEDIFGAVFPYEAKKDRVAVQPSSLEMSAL
T2 sequence (P29475 whole entry): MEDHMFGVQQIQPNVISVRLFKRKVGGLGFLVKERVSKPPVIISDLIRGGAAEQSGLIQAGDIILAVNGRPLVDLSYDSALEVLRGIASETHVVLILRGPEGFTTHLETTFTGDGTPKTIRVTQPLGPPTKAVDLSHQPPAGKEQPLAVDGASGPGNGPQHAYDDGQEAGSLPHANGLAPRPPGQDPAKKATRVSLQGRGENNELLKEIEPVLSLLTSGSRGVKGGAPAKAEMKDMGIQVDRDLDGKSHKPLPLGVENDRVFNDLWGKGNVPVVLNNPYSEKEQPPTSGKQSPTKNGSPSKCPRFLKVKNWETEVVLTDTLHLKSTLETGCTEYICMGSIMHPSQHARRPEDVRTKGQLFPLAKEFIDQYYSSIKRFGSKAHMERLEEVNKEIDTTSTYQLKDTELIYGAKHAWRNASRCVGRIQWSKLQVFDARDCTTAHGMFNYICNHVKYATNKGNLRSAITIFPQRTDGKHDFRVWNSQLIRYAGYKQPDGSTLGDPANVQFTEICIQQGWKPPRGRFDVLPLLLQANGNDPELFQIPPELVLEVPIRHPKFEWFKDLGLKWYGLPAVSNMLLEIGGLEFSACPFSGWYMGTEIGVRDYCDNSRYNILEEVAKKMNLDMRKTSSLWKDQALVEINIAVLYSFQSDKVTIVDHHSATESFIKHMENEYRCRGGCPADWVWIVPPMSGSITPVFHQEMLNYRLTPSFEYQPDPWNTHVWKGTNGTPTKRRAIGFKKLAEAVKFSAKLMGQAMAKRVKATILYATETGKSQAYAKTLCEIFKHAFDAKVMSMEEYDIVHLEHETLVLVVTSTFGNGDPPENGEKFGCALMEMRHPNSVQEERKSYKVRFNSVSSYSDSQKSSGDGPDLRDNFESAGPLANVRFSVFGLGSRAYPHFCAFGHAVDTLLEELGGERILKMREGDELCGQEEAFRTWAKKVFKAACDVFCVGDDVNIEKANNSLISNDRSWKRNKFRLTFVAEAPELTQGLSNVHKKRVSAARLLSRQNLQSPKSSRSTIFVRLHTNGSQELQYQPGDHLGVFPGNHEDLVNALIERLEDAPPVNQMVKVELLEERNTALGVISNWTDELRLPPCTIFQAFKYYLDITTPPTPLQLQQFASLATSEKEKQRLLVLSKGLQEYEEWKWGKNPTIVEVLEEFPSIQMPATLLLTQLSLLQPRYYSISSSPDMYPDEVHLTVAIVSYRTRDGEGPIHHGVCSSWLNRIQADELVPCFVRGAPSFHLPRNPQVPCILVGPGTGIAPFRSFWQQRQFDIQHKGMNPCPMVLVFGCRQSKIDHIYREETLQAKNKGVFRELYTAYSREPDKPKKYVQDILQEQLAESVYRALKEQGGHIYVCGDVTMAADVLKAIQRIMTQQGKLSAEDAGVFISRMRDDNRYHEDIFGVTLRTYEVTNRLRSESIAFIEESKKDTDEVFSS

For orientation: inhibition means the percentage by which the read-out fell short of the control. On to `N=C(NCCC(=O)c1ccccc1N)c1ccc(C(F)(F)F)cc1`, for which the results for the inhibition in data set [1] and in data set [2] were 68.6% and 56%, respectively.
By IC50 is commonly meant the concentration that gives 50% inhibition. As for `COc1ccc(N)c(C(O)CCNC(=N)c2ccccc2)c1` (stereo not given), the 50% inhibitory concentration (IC50) in data set [3] was 22.5 µM; in data set [5], over 1000 µM. Moreover, the Activity entry in data set [4] is listed as “Non-Toxic”. Besides, the inhibition in data set [1] came to 95.9%; in data set [2], 7.18%. Moreover, in data set [6], the cytotoxicity at 0.5 h, 500 µM worked out at 20%.
As to `COc1ccc(N)c(C(=O)CCNC(C)=N)c1`, the results for the IC50 in data set [3] and in data set [5] were 59.7 µM and 223 µM, respectively. In addition, the values for the inhibition in data set [1] and in data set [2] were 97.6% and 89.2%, respectively.
For the compound `N=C(NCCC(=O)c1ccccc1N)c1ccccc1`, the inhibition in data set [1] amounted to 35.6%; in data set [2] it was 66.5%.
On to `CNC(=S)NCCC(O)c1cc(OC)ccc1N` (stereo not given), for which the 50% inhibitory concentration (IC50) in data set [3] was found to be 180 µM; in data set [5] it was 130 µM.
Regarding `CC(=N)NCCC(=O)c1ccccc1N`, the IC50 in data set [3] is over 1000 µM; in data set [5], 325 µM. Moreover, the inhibition in data set [1] was 22.2%; in data set [2], 88.8%.
Regarding `CC(=N)NCCC(=O)c1cc(Cl)ccc1N`, the results for the IC50 in data set [3] and in data set [5] were 25.6 µM and over 1000 µM, respectively. Further, the Activity result in data set [4] is “Non-Toxic”. Further, the inhibition came to 99.1% in data set [1] and 19.9% in data set [2]. The cytotoxicity at 0.5 h, 500 µM in data set [6] turned out to be 20%.
For `COc1ccc(N)c(C(=O)CCNC(=N)c2ccccc2)c1`, the IC50 in data set [3] came out at 45.2 µM; in data set [5], 194 µM. Besides, the Activity entry in data set [4] is on record as “Non-Toxic”. For the same compound, the figures for the inhibition in data set [1] and in data set [2] were 94.7% and 85.9%, respectively. The cytotoxicity at 0.5 h, 500 µM in data set [6] was 20%.
On to `COc1ccc(N)c(C(O)CCNC(=N)c2ccc(C(F)(F)F)cc2)c1` (stereo not given), for which the IC50 in data set [3] was 20 µM; in data set [5], over 1000 µM. Moreover, the Activity result in data set [4] is listed as “Non-Toxic”. The inhibition in data set [1] is 99.6%; in data set [2] it was 12.5%. Also, in data set [6], the cytotoxicity at 0.5 h, 500 µM turned out to be 20%. Besides, the “inhibition (INH)” value in data set [7] is reported as “Not Active”.
As to `COC(=O)[C@@H](N)CCCNC(=N)N[N+](=O)[O-]` [L-NAME], the “inhibition (INH)” value in data set [8] is “Active”.
With `COc1ccc(N)c(C(=O)CCNC(=N)c2ccc(Cl)cc2)c1`, the inhibition stood at 75.1% in data set [1] and 86.4% in data set [2].
On to `COc1ccc(N)c(C(O)CCNC(=N)c2ccc(Cl)cc2)c1` (stereo not given), for which the figures for the inhibition in data set [1] and in data set [2] were 81% and 58.5%, respectively.
For `N=C(NCCC(O)c1ccccc1N)c1ccccc1` (stereo not given) the same measures were 64.1% and 23.2%.
The matching figures for `N=C(NCCC(O)c1ccccc1N)c1ccc(Cl)cc1` (stereo not given): 73.2% and 31.6%.
For the compound `CC(=N)NCCC(O)c1cc(Cl)ccc1N` (stereo not given), the inhibition in data set [1] worked out at 49.1%; in data set [2] it was 66.1%.
The matching figures for `CC(=N)NCCC(O)c1ccccc1N` (stereo not given): 16.2% and 28.3%.
`N=C(NCCC(=O)c1ccccc1N)c1ccc(Cl)cc1`: the values for the inhibition in data set [1] and in data set [2] were 33.4% and 37.4%, respectively.
The matching figures for `COc1ccc(N)c(C(O)CCNC(C)=N)c1` (stereo not given): 57.4% and 19%.
For `N=C(NCCC(O)c1ccccc1N)c1ccc(C(F)(F)F)cc1` (stereo not given) the same measures were 60.5% and 36.5%.
Turning to `CCNC(=O)NCCC(=O)c1cc(Cl)ccc1N`, the IC50 in data set [3] was 100 µM; in data set [5], over 1000 µM.
